Test results: ChEMBL document CHEMBL1156332, “Polysubstituted pyrazoles, part 6. Synthesis of some 1-(4-chlorophenyl)-4-hydroxy-1H-pyrazol-3-carbonyl derivatives linked to nitrogenous heterocyclic ring systems as potential antitumor agents” (2010)
Active and inactive are the calls of the source. No cut-off for these calls is given here.

How the values were obtained:
Assay type in all cases: functional
SK-MEL-2 = assay: Growth inhibition of human SK-MEL-2 cells after 48 hrs by sulforhodamine B assay
Procedure, shortened: (§1)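 Adherent lines plated and held 24 h at 37 °C, 5% CO2, 100% humidity; time-zero plates TCA-fixed at drug addition. Drugs from DMSO stocks were made into five concentrations by 10-fold or half-log serial dilution and applied for 48 h continuous exposure. Cells were fixed with cold TCA (10% final) for 60 min at 4 °C, then stained with 0.4% SRB in 1% acetic acid for 10 min. Dye was solubilized in 10 mM Tris base and read at 515 nm. GI50 was taken from log concentration–growth curves.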

UACC-257 = assay: Growth inhibition of human UACC257 cells after 48 hrs by sulforhodamine B assay; conditions: UACC-257, 48 h; procedure, shortened: as §1
SK-OV-3 = assay: Growth inhibition of human SKOV3 cells after 48 hrs by sulforhodamine B assay; conditions: SK-OV-3, 48 h; procedure, shortened: as §1
[1] = Growth inhibition of human Hs 578T cells after 48 hrs by sulforhodamine B assay
Procedure, shortened: (§2)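 NCI 60-line panel, five concentrations (0.01–100 µM) from DMSO stock diluted in medium with gentamicin. Cells were plated 24 h before dosing, with time-zero plates fixed at drug addition, then exposed 48 h at 37 °C, 5% CO₂. Adherent cells were fixed with cold TCA (10% final) and suspension cells with 16% TCA. Staining used 0.4% SRB, solubilised in 10 mM Tris and read at 515 nm. GI₅₀ was taken from log concentration–% growth curves.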

MDA-MB-435 = assay: Growth inhibition of human MDA-MB-435 cells after 48 hrs by sulforhodamine B assay; conditions: MDA-MB-435, 48 h; procedure, shortened: as §2
[2] = Cytotoxicity against human lung cancer cells after 48 hrs by sulforhodamine B assay; conditions: Cancer cell lines
Procedure, shortened: (§3)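 NCI five-dose screen: about 60 human tumour lines grouped into nine subpanels were plated and incubated 24 h before dosing. Compounds went in as DMSO stock and were diluted in medium to five final concentrations (0.01–100 µM). Exposure was 48 h continuous at 37 °C, 5% CO₂, followed by TCA fixation and SRB staining read at 515 nm. Per-line GI₅₀, TGI and LC₅₀ came from log concentration–% growth curves, averaged per subpanel as MG-MID.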

OVCAR-5 = assay: Growth inhibition of human OVCAR5 cells after 48 hrs by sulforhodamine B assay; conditions: OVCAR-5, 48 h; procedure, shortened: as §2
HCT-116 = assay: Growth inhibition of human HCT116 cells after 48 hrs by sulforhodamine B assay; conditions: HCT-116, 48 h; procedure, shortened: as §2
SF-268 = assay: Growth inhibition of human SF268 cells after 48 hrs by sulforhodamine B assay; conditions: SF-268, 48 h; procedure, shortened: as §2
NCI-H460 = assay: Growth inhibition of human NCI-H460 cells after 48 hrs by sulforhodamine B assay; conditions: NCI-H460, 48 h; procedure, shortened: as §2
MDA-MB-468 = assay: Growth inhibition of human MDA-MB-468 cells after 48 hrs by sulforhodamine B assay; conditions: MDA-MB-468, 48 h; procedure, shortened: as §2
HOP-62 = assay: Growth inhibition of human HOP62 cells after 48 hrs by sulforhodamine B assay; conditions: HOP-62, 48 h; procedure, shortened: as §2
UACC-62 = assay: Growth inhibition of human UACC62 cells after 48 hrs by sulforhodamine B assay; conditions: UACC-62, 48 h; procedure, shortened: as §1
NCI-H226 = assay: Growth inhibition of human NCI-H226 cells after 48 hrs by sulforhodamine B assay; conditions: NCI-H226, 48 h; procedure, shortened: as §2
ACHN = assay: Growth inhibition of human ACHN cells after 48 hrs by sulforhodamine B assay; procedure, shortened: as §2
CCRF-CEM = assay: Growth inhibition of human CCRF-CEM cells after 48 hrs by sulforhodamine B assay; procedure, shortened: as §2
[3] = Cytotoxicity against human breast cancer cells after 48 hrs by sulforhodamine B assay; conditions: Cancer cell lines; procedure, shortened: as §3
[4] = Cytotoxicity against human colon cancer cells after 48 hrs by sulforhodamine B assay; conditions: Cancer cell lines; procedure, shortened: as §3
IGROV-1 = assay: Growth inhibition of human IGROV1 cells after 48 hrs by sulforhodamine B assay; conditions: IGROV-1, 48 h; procedure, shortened: as §2
[5] = Cytotoxicity against human CNS cancer cells after 48 hrs by sulforhodamine B assay; conditions: Cancer cell lines; procedure, shortened: as §3
PC-3 = assay: Growth inhibition of human PC3 cells after 48 hrs by sulforhodamine B assay; conditions: PC-3, 48 h; procedure, shortened: as §2
CAKI-1 = assay: Growth inhibition of human Caki1 cells after 48 hrs by sulforhodamine B assay; conditions: CAKI-1, 48 h; procedure, shortened: as §2
OVCAR-4 = assay: Growth inhibition of human OVCAR4 cells after 48 hrs by sulforhodamine B assay; conditions: OVCAR-4, 48 h; procedure, shortened: as §2
MOLT-4 = assay: Growth inhibition of human MOLT4 cells after 48 hrs by sulforhodamine B assay; conditions: MOLT-4, 48 h; procedure, shortened: as §2
SR = assay: Growth inhibition of human SR cells after 48 hrs by sulforhodamine B assay
Procedure, shortened: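 Suspension leukemia line pre-incubated 24 h at 37 °C, 5% CO2; time-zero plates fixed at drug addition. Five drug concentrations were made by serial dilution from DMSO stocks and applied for 48 h. Settled cells were fixed with 80% TCA (16% final), stained with 0.4% SRB in 1% acetic acid, solubilized in 10 mM Tris base, and read at 515 nm. GI50 = concentration giving 50% decrease in net growth.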

SK-MEL-28 = assay: Growth inhibition of human SK-MEL-28 cells after 48 hrs by sulforhodamine B assay; conditions: SK-MEL-28, 48 h; procedure, shortened: as §1
[6] = Cytotoxicity against human melanoma cells after 48 hrs by sulforhodamine B assay; conditions: Melanoma cell; procedure, shortened: as §3
DU-145 = assay: Growth inhibition of human DU145 cells after 48 hrs by sulforhodamine B assay; conditions: DU-145, 48 h; procedure, shortened: as §2
SK-MEL-5 = assay: Growth inhibition of human SK-MEL-5 cells after 48 hrs by sulforhodamine B assay; conditions: SK-MEL-5, 48 h; procedure, shortened: as §1

## O=C1CC(=O)N(C(=O)c2nn(-c3ccc(Cl)cc3)cc2O)N1
SK-MEL-2
  GI50: inactive
UACC-257
  GI50: 1860 nM
SK-OV-3
  GI50: 1920 nM
[1]
  GI50: 190 nM
MDA-MB-435
  GI50: 330 nM
[2]
  GI50: 510 nM
  TGI: 80300 nM
OVCAR-5
  GI50: 8080 nM
HCT-116
  GI50: 340 nM
SF-268
  GI50: 510 nM
NCI-H460
  GI50: 310 nM
MDA-MB-468
  GI50: 720 nM
HOP-62
  GI50: 510 nM
UACC-62
  GI50: 390 nM
NCI-H226
  GI50: 730 nM
ACHN
  GI50: 580 nM
CCRF-CEM
  GI50: 420 nM
[3]
  GI50: 820 nM
  TGI: 79600 nM
[4]
  GI50: 1510 nM
  TGI: 86200 nM
IGROV-1
  GI50: 380 nM
[5]
  GI50: 330 nM
  TGI: 87900 nM
PC-3
  GI50: 360 nM
CAKI-1
  GI50: 650 nM
OVCAR-4
  GI50: 1520 nM
MOLT-4
  GI50: 410 nM
SR
  GI50: 260 nM
SK-MEL-28
  GI50: 5260 nM
[6]
  GI50: 1600 nM
  TGI: 50100 nM
[6]; read-out: LC50 (the source's name)
  CC50: 85200 nM
DU-145
  GI50: 980 nM
SK-MEL-5
  GI50: 1920 nM
